pIC50, pKi: −log10 of the molar value.
Experiments:
[1] = species on record: Cavia porcellus; assay: Partial agonist potency at 1 uM was measured using Guinea pig ileum preparation; format: functional
How it was run: (§1)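 Longitudinal muscle strips from male Hartley guinea pig ileum (250–400 g) in Krebs-Tris at 37 °C, oxygenated. Stimulated electrically at 0.1 Hz, 0.8 ms, supramaximal voltage, under 1 g resting tension. Contractions recorded isometrically after 90 min equilibration, with cumulative dose–response curves for inhibition. Partial agonist response is taken at 1 μM.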

[2] = species on record: Cavia porcellus; assay: Ke value was measured as antagonist/ (IC50 ratio - 1); format: functional
How it was run: (§2)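 Ileum strips in the electrically stimulated guinea pig ileum set-up, 37 °C Krebs-Tris. […] IC50 ratio is IC50 with antagonist divided by control IC50 in the same preparation. Ke = [antagonist]/(IC50 ratio – 1).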

[3] = biological target: Kappa-type opioid receptor (Cavia porcellus) (UniProt P41144); assay: (§3) Opioid antagonistic activity was measured against kappa receptor in guinea pig ileal preparation using US-50488 as agonist; format: functional
Chain of Kappa-type opioid receptor (Cavia porcellus) (P41144 whole entry): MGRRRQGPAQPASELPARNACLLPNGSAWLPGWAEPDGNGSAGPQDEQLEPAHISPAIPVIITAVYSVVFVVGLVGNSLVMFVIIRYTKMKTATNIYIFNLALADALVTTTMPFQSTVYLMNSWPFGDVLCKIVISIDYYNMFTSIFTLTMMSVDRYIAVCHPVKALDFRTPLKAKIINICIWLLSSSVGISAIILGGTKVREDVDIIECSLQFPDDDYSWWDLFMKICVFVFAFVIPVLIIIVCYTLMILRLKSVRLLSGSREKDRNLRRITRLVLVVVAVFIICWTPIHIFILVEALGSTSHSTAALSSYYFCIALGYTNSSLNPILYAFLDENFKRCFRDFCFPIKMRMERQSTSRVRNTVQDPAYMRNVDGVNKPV
How it was run: (§4)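 Electrically stimulated guinea pig ileum longitudinal muscle strips. After control agonist curves and washout, the test antagonist is applied at 3 nM for 30 min. […] Ke = [antagonist]/(IC50 ratio – 1).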

[4] = system: Mus musculus; assay: In vivo analgesic activity was measured by using Antiphenyl quinone Writhing(PQW) test after subcutaneous administration; Inactive; format: functional; settings: sc
How it was run: (§5)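 Fasted male CFI mice, 18–23 g, given coded doses of test compound, then phenylquinone 1.25 mg/kg ip 5 min before the designated test time. Analgesia is scored as complete blockade of writhing over a 10-min observation period starting at test time.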

[5] = system: Mus musculus; assay: Narcotic antagonism was measured by using Anti-Straub tail (AST) test after subcutaneous administration; format: functional; settings: sc
How it was run: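 Fasted male CFI mice, 18–23 g, given coded doses of test compound, then desonitazene 0.08 mg/kg ip 5 min before the designated test time. Antagonism is scored as complete blockade of the Straub tail response over a 5-min observation period starting at test time.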

[6] = biological target: Mu-type opioid receptor (Cavia porcellus) (UniProt P97266); assay: (§6) Opioid antagonistic activity was measured against mu receptor in guinea pig ileal preparation using morphine as agonist; format: functional; how it was run: as §4
Chain of Mu-type opioid receptor (Cavia porcellus) (P97266 whole entry): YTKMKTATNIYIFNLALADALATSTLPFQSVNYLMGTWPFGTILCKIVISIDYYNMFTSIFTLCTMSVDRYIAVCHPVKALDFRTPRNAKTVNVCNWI

[7] = biological target: Mu-type opioid receptor (Cavia porcellus, UniProt P97266); assay: […]; format: organism-based
Chain of Mu-type opioid receptor (P97266 whole entry): as above
How it was run: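 Brain membranes come from male Hartley guinea pigs, 250–300 g. Values are the mean of three experiments, each done in duplicate.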

[8] = biological target: Kappa-type opioid receptor (Cavia porcellus, UniProt P41144); assay: biochemical; format: organism-based
Chain of Kappa-type opioid receptor (P41144 whole entry): as the sequence (P41144 whole entry) above

[9] = as §6; format: functional; how it was run: as §4
[10] = as §3; format: functional; how it was run: as §4
[11] = Ratio between IC50 of the agonist in presence of naloxone and IC50 of the control; format: functional; how it was run: as §2
[12] = system: Mus musculus; assay: In vivo analgesic activity was measured by using Antiphenyl quinone Writhing(PQW) test after subcutaneous administration; format: functional; settings: sc; how it was run: as §5
[13] = species on record: Cavia porcellus; assay: Ke value was measured as concentration of antagonist/ (IC50 ratio - 1); format: functional; how it was run: as §2
[14] = species on record: Cavia porcellus; assay: Opioid agonistic activity was measured by using Guinea pig ileum bioassay; format: functional; how it was run: as §1

Row | SMILES | ED50 [4] [mg/kg] | ED50 [5] [mg/kg] | pKi [7] | pKi [8] | ED50 [12] [mg/kg] | also measured
1 | Oc1cccc2c1O[C@H]1[C@H](O)CC[C@@H]3CN(CC4CC4)CC[C@@]231 | > 4 | 0.8 | 8.41 | 7.92 |  | Max response [1]: 78%; Ke [2]: 13.3 nM; Ke [3]: 2.3 nM; Ke [6]: 0.57 nM; Ratio [9]: 6.3; Ratio [10]: 2.3; Ratio [11]: 8.5
2 | CN1CC[C@]23c4cccc(O)c4O[C@H]2C(=O)CC[C@H]3C1 |  | 1.4 | 8.11 | 6.73 | 0.4 | 
3 | Oc1cccc2c1O[C@H]1CCC[C@H]3CN(CC4CC4)CC[C@@]231 |  | 0.018 | 9.24 | 8.92 | 0.025 | 
4 | C=CCN1CC[C@]23c4c5ccc(O)c4O[C@H]2C(=O)CC[C@@]3(O)[C@H]1C5 [NALOXONE] | > 100 | 0.02 |  |  |  | 
5 | O=C1CC[C@@H]2CN(CC3CC3)CC[C@@]23c2cccc(O)c2O[C@@H]13 | > 5.4 | 1 | 7.72 | 7.21 |  | 
6 | COc1cccc2c1O[C@H]1[C@@H](O)CC[C@H]3CN(CC4CC4)CC[C@@]231 |  | 1.4 | 7.54 | 6.85 | 3 | 
7 | O=C1CC[C@H]2CN(CC3CC3)CC[C@@]23c2cccc(O)c2O[C@@H]13 |  | 0.022 | 9.60 | 8.76 | 0.15 | 
8 | Oc1cccc2c1O[C@H]1[C@@H](O)CC[C@H]3CN(CC4CC4)CC[C@@]231 |  | 0.55 | 8.85 | 8.31 | 0.37 | Ke [13]: 14.1 nM; pIC50 [14]: 8.55; Ratio [11]: 8.1
9 | COc1cccc2c1O[C@H]1C(=O)CC[C@H]3CN(CC4CC4)CC[C@@]231 |  | 0.34 | 7.12 | 5.75 | 0.93 | 
